These results are taken from ChEMBL document CHEMBL1142703, “Novel ligands for the chemokine receptor-3 (CCR3): a receptor-modeling study based on 5D-QSAR” (J Med Chem, 2005).

For this experiment, the target named is T1, C-C chemokine receptor type 3 (Homo sapiens, UniProt P51677).
T1 sequence (P51677 whole entry): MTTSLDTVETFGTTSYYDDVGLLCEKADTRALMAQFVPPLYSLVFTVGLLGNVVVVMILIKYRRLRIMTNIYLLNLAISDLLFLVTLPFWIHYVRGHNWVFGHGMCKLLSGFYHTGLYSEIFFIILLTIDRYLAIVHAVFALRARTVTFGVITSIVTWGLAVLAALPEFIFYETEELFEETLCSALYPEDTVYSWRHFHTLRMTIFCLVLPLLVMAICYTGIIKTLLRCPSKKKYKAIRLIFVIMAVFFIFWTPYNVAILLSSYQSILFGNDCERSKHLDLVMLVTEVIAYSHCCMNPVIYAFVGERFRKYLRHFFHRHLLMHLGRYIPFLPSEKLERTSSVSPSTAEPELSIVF
Description: Inhibition of [125I]eotaxin-1 binding to human chemokine receptor (hCCR3-C1). The method in brief: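 K562 leukemia myelogenic blast cells transfected with human CCR3 (hCCR3-C1). Binding of the radioligand 125I-eotaxin-1 was measured in a scintillation proximity format. Controls: specific binding with no displacer added, and nonspecific binding with unlabeled eotaxin or test compound added. Bound radioactivity was counted by scintillation. Ki was obtained by iterative fitting of the data to a law-of-mass-action model.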
`Cc1ccc(CCNCC(c2ccc(C(F)(F)F)cc2)N2CCN(C3CCCCC3)CC2)cc1` (stereo not given) returned a Ki of 545 nM. To `CC(C)(C)c1ccc(C(CNC(=O)Nc2ccc(C(F)(F)F)cc2)N2CCN(C3CCCCC3)CC2)cc1` (stereo not given) belongs 972 nM.

As to `COc1ccc(C(CNC(=O)Nc2ccc(F)cc2)N2CCN(C3CCCCC3)CC2)cc1` (stereo not given), the Ki was 1030 nM. This Ki and that of the molecule before are within 1.5-fold of each other.

Molecule `FC(F)(F)c1ccc(CCNCC(c2ccccc2)N2CCN(C3CCCCC3)CC2)cc1` (stereo not given) displayed a Ki of 1310 nM. As for `COc1ccccc1CCNCC(c1ccc(C(F)(F)F)cc1)N1CCN(C2CCCCC2)CC1` (stereo not given), the figure is 118 nM; as for `COc1ccc(C(CNC(=O)Nc2ccc(C(C)(C)C)cc2)N2CCN(C3CCCCC3)CC2)cc1` (stereo not given), 910 nM; as for `COc1ccccc1C(CNC(=O)Nc1ccc(C)cc1)N1CCN(c2ccccc2)CC1` (stereo not given), 3540 nM. To `COc1ccccc1C(CNC(=O)Nc1ccc(F)cc1)N1CCN(C2CCCCC2)CC1` (stereo not given) belongs 5380 nM. To `Cc1ccc(NC(=O)NCC(c2ccc(C(F)(F)F)cc2)N2CCN(C)CC2)cc1` (stereo not given) belongs 10700 nM; to `FC(F)(F)c1ccc(C(CNCCc2cc(Cl)cc(Cl)c2)N2CCN(C3CCCCC3)CC2)cc1` (stereo not given), 129 nM.

With `COc1ccc(C(CNC(=O)Nc2ccc(C(F)(F)F)cc2)N2CCN(C3CCCCC3)CC2)cc1` (stereo not given), the affinity, expressed as Ki, was 1530 nM. This Ki is about 12-fold higher than that of the molecule before. As for `O=C(NCC(c1ccc(C(F)(F)F)cc1)N1CCN(C2CCCCC2)CC1)Nc1ccc(C(F)(F)F)cc1` (stereo not given), the figure is 1310 nM; as for `Cc1cc(C)cc(NC(=O)NCC(c2ccc(-c3ccccc3)cc2)N2CCN(C3CCCCC3)CC2)c1` (stereo not given), 326 nM; as for `CC(C)(C)c1ccc(CCNCC(c2ccc(C(F)(F)F)cc2)N2CCN(C3CCCCC3)CC2)cc1` (stereo not given), 832 nM. As for `CN(C)c1ccc(CCNCC(c2ccc(C(C)(C)C)cc2)N2CCN(C3CCCCC3)CC2)cc1` (stereo not given), the figure is 312 nM; as for `COc1ccc(NC(=O)NCC(c2ccc(C(F)(F)F)cc2)N2CCN(c3ccccc3)CC2)cc1` (stereo not given), 14800 nM; as for `COc1ccccc1CCNCC(c1ccccc1OC)N1CCN(c2ccccc2)CC1` (stereo not given), 1580 nM.

For the molecule `COc1ccccc1NC(=O)NCC(c1ccc(C(F)(F)F)cc1)N1CCN(C2CCCCC2)CC1` (stereo not given), affinity was put at a Ki of 3650 nM. Compared with the last molecule, the Ki is about 2.3-fold higher.

`CC(C)(C)c1ccc(C(CNC(=O)Nc2ccc(F)cc2)N2CCN(C3CCCCC3)CC2)cc1` (stereo not given): the Ki was 1120 nM.

The molecule `CN(C)c1ccc(CCNCC(c2ccc(C(F)(F)F)cc2)N2CCN(C3CCCCC3)CC2)cc1` (stereo not given) showed an inhibition constant (Ki) of 1080 nM. As for `COc1ccc(NC(=O)NCC(c2ccc(C(C)(C)C)cc2)N2CCN(C3CCCCC3)CC2)cc1` (stereo not given), the figure is 1980 nM. As for `O=C(NCC(c1ccc(C(F)(F)F)cc1)N1CCN(C2CCCCC2)CC1)Nc1ccc(F)cc1` (stereo not given), the figure is 1110 nM; as for `CN1CCN(C(CNCCc2ccccc2)c2ccccc2)CC1` (stereo not given), 21800 nM. Take `COc1ccc(NC(=O)NCC(c2ccccc2)N2CCN(C3CCCCC3)CC2)cc1` (stereo not given): the Ki came to 9830 nM. With `Cc1ccc(NC(=O)NCC(c2ccccc2)N2CCN(C3CCCCC3)CC2)cc1` (stereo not given), the Ki stood at 5390 nM. For the molecule `CC(C)(C)c1ccc(C(CNC(=O)Nc2ccccc2)N2CCN(C3CCCCC3)CC2)cc1` (stereo not given), the Ki was 1130 nM. Compared with the last molecule, the Ki is about 4.8-fold lower. To `COc1ccc(NC(=O)NCC(c2ccc(C(F)(F)F)cc2)N2CCN(C3CCCCC3)CC2)cc1` (stereo not given) belongs 1710 nM. To `O=C(NCC(c1ccc(C(F)(F)F)cc1)N1CCN(C2CCCCC2)CC1)Nc1cc(Cl)cc(Cl)c1` (stereo not given) belongs 932 nM; to `COc1ccc(C(CNCCc2ccccc2)N2CCN(C3CCCCC3)CC2)cc1` (stereo not given), 1040 nM; to `COc1ccc(C(CNCCc2cc(C)cc(C)c2)N2CCN(C3CCCCC3)CC2)cc1` (stereo not given), 50 nM.

Turning to `Cc1ccc(NC(=O)NCC(c2ccc(C(F)(F)F)cc2)N2CCN(C3CCCCC3)CC2)cc1` (stereo not given), the affinity corresponds to a Ki of 1070 nM. This Ki lies about 21-fold higher than the previous one. In turn, `COc1ccc(C(CNC(=O)Nc2cc(Cl)cc(Cl)c2)N2CCN(C3CCCCC3)CC2)cc1` (stereo not given) showed a Ki of 830 nM. This Ki and that of the molecule before are within 1.5-fold of each other. Consider `COc1ccc(CCNCC(c2ccc(C(C)(C)C)cc2)N2CCN(c3ccccc3)CC2)cc1` (stereo not given), for which affinity was put at a Ki of 768 nM. This Ki and that of the molecule before are within 1.5-fold of each other. To `FC(F)(F)c1ccc(C(CNCCc2ccccc2)N2CCN(C3CCCCC3)CC2)cc1` (stereo not given) belongs 484 nM. As for `COc1ccccc1CCNCC(c1ccc(C(C)(C)C)cc1)N1CCN(C2CCCCC2)CC1` (stereo not given), the figure is 216 nM; as for `CC(C)(C)c1ccc(C(CNCCc2ccc(C(F)(F)F)cc2)N2CCN(C3CCCCC3)CC2)cc1` (stereo not given), 231 nM. To `COc1ccc(CCNCC(c2ccc(C(F)(F)F)cc2)N2CCN(c3ccccc3)CC2)cc1` (stereo not given) belongs 393 nM; to `COc1ccccc1C(CNCCc1cc(Cl)cc(Cl)c1)N1CCN(C2CCCCC2)CC1` (stereo not given), 344 nM. `CC(C)(C)c1ccc(NC(=O)NCC(c2ccc(C(C)(C)C)cc2)N2CCN(C3CCCCC3)CC2)cc1` (stereo not given) came in with an inhibition constant Ki of 2050 nM. As for `COc1ccccc1CC(=O)NCC(c1ccccc1OC)N1CCN(c2ccccc2)CC1` (stereo not given), the figure is 6000 nM. As for `Fc1ccc(CCNCC(c2ccc(C(F)(F)F)cc2)N2CCN(c3ccccc3)CC2)cc1` (stereo not given), the figure is 1200 nM. Molecule `COc1ccc(C(CNCCc2ccc(C)cc2)N2CCN(c3ccccc3)CC2)cc1` (stereo not given) yielded an inhibitory constant (Ki) of 597 nM. As for `O=C(NCC(c1ccccc1)N1CCN(C2CCCCC2)CC1)Nc1cc(Cl)cc(Cl)c1` (stereo not given), the figure is 1250 nM. As for `CN(C)c1ccc(C(CNC(=O)Cc2ccc(C(F)(F)F)cc2)N2CCN(c3ccccc3)CC2)cc1` (stereo not given), the figure is 34900 nM; as for `COc1ccc(C(CNCCc2ccc(F)cc2)N2CCN(C)CC2)cc1` (stereo not given), 11700 nM; as for `Cc1cc(C)cc(CCNCC(c2ccc(-c3ccccc3)cc2)N2CCN(C3CCCCC3)CC2)c1` (stereo not given), 517 nM. As for `Cc1ccc(NC(=O)NCC(c2ccc(-c3ccccc3)cc2)N2CCN(C3CCCCC3)CC2)cc1` (stereo not given), the inhibition constant (Ki) was 316 nM. To `FC(F)(F)c1ccc(CCNCC(c2ccc(C(F)(F)F)cc2)N2CCN(C3CCCCC3)CC2)cc1` (stereo not given) belongs 782 nM; to `O=C(NCC(c1ccccc1)N1CCN(C2CCCCC2)CC1)Nc1ccc(C(F)(F)F)cc1` (stereo not given), 1460 nM. As for `Fc1ccc(CCNCC(c2ccc(C(F)(F)F)cc2)N2CCN(C3CCCCC3)CC2)cc1` (stereo not given), the figure is 895 nM. As for `CN(C)c1ccc(CCNCC(c2ccccc2)N2CCN(c3ccccc3)CC2)cc1` (stereo not given), the figure is 1770 nM. As to `COc1ccc(C(CNCCc2ccc(C(C)(C)C)cc2)N2CCN(C3CCCCC3)CC2)cc1` (stereo not given), the inhibition constant (Ki) was 629 nM. This Ki lies about 2.8-fold lower than the previous one. As for `CC(C)(C)c1ccc(C(CNCCc2cc(Cl)cc(Cl)c2)N2CCN(C3CCCCC3)CC2)cc1` (stereo not given), the figure is 224 nM. As for `CC(C)(C)c1ccc(C(CNC(=O)Cc2ccccc2)N2CCN(c3ccccc3)CC2)cc1` (stereo not given), the figure is 11200 nM; as for `Cc1cc(C)cc(NC(=O)NCC(CC(C)C)N2CCN(c3ccc(Cl)c(Cl)c3)CC2)c1` (stereo not given), 313 nM. To `COc1ccc(C(CNCCc2ccc(C(F)(F)F)cc2)N2CCN(C3CCCCC3)CC2)cc1` (stereo not given) belongs 929 nM. Turning to `CN(C)c1ccc(NC(=O)NCC(c2ccc(C(C)(C)C)cc2)N2CCN(C3CCCCC3)CC2)cc1` (stereo not given), the Ki is 1720 nM.

Consider `COc1ccc(C(CNCCc2cc(Cl)cc(Cl)c2)N2CCN(C3CCCCC3)CC2)cc1` (stereo not given), for which the affinity, expressed as Ki, was 62 nM. As for `CC(C)CC(CNC(=O)Nc1ccc(Cl)cc1)N1CCN(C2CCCCC2)CC1` (stereo not given), the figure is 429 nM.

For `CN1CCN(C(CNCCc2ccc(C(F)(F)F)cc2)c2ccccc2)CC1` (stereo not given), the Ki was 8970 nM.

`CN(C)c1ccc(CCNCC(c2ccc(C(F)(F)F)cc2)N2CCN(c3ccccc3)CC2)cc1` (stereo not given) showed a Ki of 605 nM. `COc1ccccc1C(CNC(=O)Nc1cc(Cl)cc(Cl)c1)N1CCN(C2CCCCC2)CC1` (stereo not given): the inhibitory constant (Ki) is 897 nM. The Ki values of the last two molecules are within 1.5-fold of each other. To `COc1ccccc1NC(=O)NCC(c1ccc(C(F)(F)F)cc1)N1CCN(C)CC1` (stereo not given) belongs 3350 nM; to `COc1ccc(C(CNC(=O)Cc2ccccc2)N2CCN(c3ccccc3)CC2)cc1` (stereo not given), 40200 nM; to `CN1CCN(C(CNC(=O)Nc2cc(Cl)cc(Cl)c2)c2ccc(N(C)C)cc2)CC1` (stereo not given), 3810 nM. As for `COc1ccccc1CCNCC(c1ccc(C(C)(C)C)cc1)N1CCN(c2ccccc2)CC1` (stereo not given), the figure is 488 nM.

Molecule `CN(C)c1ccc(C(CNCCc2ccc(C(F)(F)F)cc2)N2CCN(c3ccccc3)CC2)cc1` (stereo not given) had an inhibition constant (Ki) of 1670 nM.

For the molecule `CC(C)(C)c1ccc(CCNCC(c2ccc(C(C)(C)C)cc2)N2CCN(C3CCCCC3)CC2)cc1` (stereo not given), the Ki worked out at 349 nM. To `COc1ccc(CCNCC(c2ccc(C(F)(F)F)cc2)N2CCN(C3CCCCC3)CC2)cc1` (stereo not given) belongs 477 nM; to `O=C(NCC(c1ccccc1)N1CCN(c2ccccc2)CC1)Nc1ccc(F)cc1` (stereo not given), 5550 nM. As for `Cc1ccc(NC(=O)NCC(CC(C)C)N2CCN(c3ccc(Cl)c(Cl)c3)CC2)cc1` (stereo not given), the figure is 179 nM; as for `CC(C)CC(CNC(=O)Nc1cc(Cl)cc(Cl)c1)N1CCN(C2CCCCC2)CC1` (stereo not given), 296 nM.

For the molecule `COc1ccccc1CC(=O)NCC(c1ccc(C(C)(C)C)cc1)N1CCN(c2ccccc2)CC1` (stereo not given), the affinity, expressed as Ki, was 8850 nM.

The molecule `Cc1ccc(NC(=O)NCC(c2ccccc2)N2CCN(c3ccccc3)CC2)cc1` (stereo not given) gave a Ki of 8020 nM.

In turn, `COc1ccc(C(CNC(=O)Nc2ccc(C)cc2)N2CCN(C3CCCCC3)CC2)cc1` (stereo not given) showed an inhibition constant (Ki) of 2250 nM. As for `O=C(NCC(c1ccc(C(F)(F)F)cc1)N1CCN(C2CCCCC2)CC1)Nc1ccccc1` (stereo not given), the figure is 479 nM. As for `CN1CCN(C(CNC(=O)Nc2cc(Cl)cc(Cl)c2)c2ccc(C(F)(F)F)cc2)CC1` (stereo not given), the figure is 5180 nM; as for `O=C(Cc1cc(Cl)cc(Cl)c1)NCC(c1ccccc1)N1CCN(C2CCCCC2)CC1` (stereo not given), 62500 nM; as for `CN1CCN(C(CNC(=O)Nc2ccc(F)cc2)c2ccc(N(C)C)cc2)CC1` (stereo not given), 7750 nM. Turning to `CN(C)c1ccc(C(CNC(=O)Nc2cc(Cl)cc(Cl)c2)N2CCN(C3CCCCC3)CC2)cc1` (stereo not given), the Ki came to 987 nM. This Ki lies about 7.9-fold lower than the previous one.
